Reference: ChEMBL document CHEMBL1135167, “Synthesis and antifungal activity of the 2,2,5-tetrahydrofuran regioisomers of SCH 51048” (2002)

Columns and labels:
Assay type in all cases: functional
Arthrodermataceae = assay: Compound was tested for inherent antifungal geometric minimum inhibitory concentration (GMMIC) against Dermatophytes in serial dilution from 64 to 0.0313 ug/mL
In short: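 Sabouraud dextrose broth, pH 5.7, inoculum ~10^4/cc, 27 °C, read visually at 72 h. MIC is the lowest concentration giving complete growth inhibition. Compound in DMSO or ethanol, serially diluted in broth. Geometric mean over T. mentagrophytes D24 and D30, T. rubrum D54 and D61, T. tonsurans D73 and M. canis D18.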

Candida = assay: Compound was tested for inherent antifungal geometric minimum inhibitory concentration (GMMIC) against Candida albicans and Candida tropicalis in serial dilution from 64 to 0.0313 ug/mL
In short: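 Eagle's minimum essential medium, pH 7.0. Compound in DMSO or ethanol, serially diluted in medium, inoculum 5×10^2/cc. Incubated at 37 °C under CO2 for 48 h. MIC is the lowest concentration with complete visible growth inhibition in microtiter wells. Geometric mean over C. albicans and C. tropicalis strains.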

Aspergillus sp. = assay: Compound was tested for inherent antifungal geometric minimum inhibitory concentration (GMMIC) against Aspergillus in serial dilution from 64 to 0.0313 ug/mL
In short: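 Broth microdilution in Sabouraud dextrose broth, pH 5.7. Compound dissolved in DMSO or ethanol and serially diluted in medium. Inoculum ~10^4/cc, incubated at 27 °C for 72 h. MIC is the lowest concentration giving complete growth inhibition by visual reading. Geometric mean taken across the Aspergillus isolates.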

Compound	GMMIC (Arthrodermataceae)	GMMIC (Candida)	GMMIC (Aspergillus sp.)
CCC(CC)n1ncn(-c2ccc(N3CCN(c4ccc(OC[C@@H]5CO[C@@](Cn6cncn6)(c6ccc(F)cc6F)C5)cc4)CC3)cc2)c1=O	>=0.06 ug ml-1	<=0.04 ug ml-1	0.04 µg/mL
CCC(CC)n1ncn(-c2ccc(N3CCN(c4ccc(OC[C@@H]5CC[C@@](Cn6cncn6)(c6ccc(F)cc6F)O5)cc4)CC3)cc2)c1=O	>=128 ug ml-1	<=0.1 ug ml-1	>=128 ug ml-1
CCC(CC)n1ncn(-c2ccc(N3CCN(c4ccc(OC[C@H]5CO[C@](Cn6cncn6)(c6ccc(F)cc6F)C5)cc4)CC3)cc2)c1=O	>=128 ug ml-1	0.27 µg/mL	>=128 ug ml-1
CCC(CC)n1ncn(-c2ccc(N3CCN(c4ccc(OC[C@H]5CC[C@](Cn6cncn6)(c6ccc(F)cc6F)O5)cc4)CC3)cc2)c1=O	>=0.35 ug ml-1	0.02 µg/mL	0.25 µg/mL
CCC(C)n1ncn(-c2ccc(N3CCN(c4ccc(OCC5COC(Cn6cncn6)(c6ccc(Cl)cc6Cl)O5)cc4)CC3)cc2)c1=O (racemic) [ITRACONAZOLE]	>=0.89 ug ml-1	0.04 µg/mL	0.3 µg/mL
